Measurements: paper PMC2841041 (Developmental cell, 2010)
Peptide text beside a SMILES is read from it. * marks the point of attachment. Cbz = O=C(OCc1ccccc1)*; CH2F = FC*

Key:
[1] = tested on: APP distribution in HeLa cells; assay: Immunofluorescence microscopy, intracellular distribution of APP; type: cell-based
μ4 subunit of AP-4 = assay: Yeast two-hybrid; type: binding, human; settings: His-deficient plates, 30°C
[2] = target: T1, recombinant μ4 C-terminal domain (Homo sapiens, UniProt O00189, C235S/C431S); assay: Isothermal titration calorimetry; type: binding; settings: purified components, synthetic peptide
T1 sequence (O00189 160-453 C235S/C431S): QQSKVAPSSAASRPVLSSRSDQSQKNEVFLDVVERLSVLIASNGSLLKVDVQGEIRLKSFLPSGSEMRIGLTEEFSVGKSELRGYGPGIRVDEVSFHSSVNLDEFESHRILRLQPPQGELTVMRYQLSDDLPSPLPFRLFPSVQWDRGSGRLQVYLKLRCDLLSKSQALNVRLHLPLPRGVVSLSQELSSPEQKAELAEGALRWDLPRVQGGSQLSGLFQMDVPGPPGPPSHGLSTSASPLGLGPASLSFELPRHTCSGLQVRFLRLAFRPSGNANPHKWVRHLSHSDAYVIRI

[3] = tested on: HeLa cells expressing APP-CFP; assay: Immunoblot of APP-CFP fragments; type: cell-based; settings: for C31 fragment levels/formation: DAPT-treated cells
How it was run: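 HeLa cells transfected (Lipofectamine 2000, 1 h, 37°C, no FBS) with C-terminally CFP-tagged APP (wild-type, D664A or F689A/F690A/E691A), or μ4-siRNA-depleted twice and then APP-CFP-transfected. Analysed 8–16 h post-transfection after 16 h ± 250 nM DAPT, 100 μM E-64 and/or 200 μM Z-VAD-FMK. Pellet/supernatant fractionation in some runs. SDS-PAGE, anti-GFP immunoblot. Fragment levels given as mean ± SD of three experiments.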

[4] = tested on: HeLa cells expressing CTFβ-GFP; assay: Processing of CTFβ-GFP; type: cell-based; settings: immunoblot, antibody to GFP; for CTFα and C31 from CTFβ-GFP: DAPT-treated cells
How it was run: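 CTFβ-GFP (wild-type, D664A or F689A/F690A/E691A) expressed in HeLa cells, or in mock- or μ4-siRNA-depleted cells. Same handling: lipofection, 8–16 h, then 16 h ± 250 nM DAPT, 100 μM E-64 and/or 200 μM Z-VAD-FMK, anti-GFP immunoblot; mean ± SD, n=3. Aβ: 4 h [35S]Met-Cys labelling at 37°C, medium immunoprecipitated with 6E10, Tricine 10–20% gels, fluorography; mean ± SD, n=4.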

HeLa cells = assay: Pulse-chase / immunoblot analysis of APP processing and CTF levels; type: cell-based; settings: 250 nM DAPT; decrease elicited by FFE mutation or μ4 depletion
[5] = tested on: ε, β4 and σ4 subunits of AP-4; assay: Y2H of APP tail with other AP-4 subunits; type: binding
mutant μ4 = assay: Yeast two-hybrid; type: binding, human
How it was run: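 Yeast co-transformed with Gal4ad fused to wild-type or point-mutant human μ4 (mutations introduced by site-directed mutagenesis) and Gal4bd fused to the APP tail (human APP695 template). Cells spotted on His-deficient and His-containing plates and incubated at 30°C; growth on −His scored as interaction. Controls: Gal4bd-mouse p53 with Gal4ad-SV40 large T antigen.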

μ1, μ2 and μ3 subunits = assay: Y2H of APP signal with other AP μ subunits; type: binding
[6] = target: T2, recombinant μ4 C-terminal domain (160–453; C235S, C431S) (human, UniProt O00189 160-453, C235S | C431S); assay: ITC
T2 sequence (looked up): T1 sequence (O00189 160-453 C235S/C431S)

Molecule: APP-WT: wild-type APP expressed in HeLa cells
- localization of APP to endosomes ([1]; HeLa cells, normal conditions, n=11): 74 ± 8%

Molecule: YKYLE
- Y2H interaction with μ4 (μ4 subunit of AP-4): indeed bind to μ4

Molecule: ENPTAKAAEQ
- binding site number / binding by ITC [2]: but not a substituted ENPTAKAAEQ variant, bound

Molecule: C[C@H](NC(=O)Cc1cc(F)cc(F)c1)C(=O)N[C@H](C(=O)OC(C)(C)C)c1ccccc1 [DAPT]
- C31 fragment levels/formation ([3]; immunoblot, antibody to GFP): increased the levels of a smaller, soluble fragment
- difference in AICDγ-CFP levels / CTF accumulation with DAPT ([3]; FFE mutation or μ4 depletion, incubation with DAPT): abolished by incubation with DAPT, resulting in the accumulation of equal amounts of CTFs under all conditions
- AICDγ-CFP formation/levels ([3]; immunoblot, antibody to GFP): precluded AICDγ-CFP formation
- CTFα-CFP levels ([3]; immunoblot, antibody to GFP, DAPT 250 nM): increased CTFα-CFP levels
- AICDγ formation/levels from CTFβ-GFP [4]: prevented AICDγ formation
- CTFα and C31 from CTFβ-GFP [4]: resulted in the appearance of CTFα and C31
- effect of DAPT on the decrease in steady-state CTFα levels (HeLa cells): abrogated the decrease in steady-state CTFα levels

Molecule: COC(=O)C[C@H](NC(=O)[C@H](C)NC(=O)[C@@H](NC(=O)OCc1ccccc1)C(C)C)C(=O)CF [Z-VAD-FMK] (Cbz-Val-Ala-Asp(OMe)-CH2F)
- C31 fragment levels/formation ([3]; immunoblot, antibody to GFP): prevented
- CTFα and C31 from CTFβ-GFP [4]: absence

Molecule: C[C@@H]1C[C@@H]([C@H](O)CC2CC(=O)NC(=O)C2)C(=O)[C@@H](C)C1 [cycloheximide, reference compound]
- effect on APP-WT staining ([1]; inhibition of protein synthesis, mock- and μ4-depleted cells): rapid disappearance of APP-WT staining in both mock- and μ4-depleted cells

Molecule: YRFLE
- Y2H interaction with μ4 (μ4 subunit of AP-4): indeed bind to μ4

Molecule: APP tail: cytosolic tail of APP fused to Gal4bd
- Y2H interaction with ε, β4 and σ4 [5]: did not bind to the APP tail
- Y2H interaction with μ4 (μ4 subunit of AP-4): interacted exclusively with the μ4 subunit of AP-4
- Y2H binding to μ4 S257A/H256A/F255A (mutant μ4; Ser-257 to Ala together with His-256 and Phe-255 to Ala): completely abolished binding
- Y2H binding to μ4 F255A/R283D (mutant μ4; double mutation of Phe-255 and Arg-283): completely abrogated
- Y2H binding to μ4 S257A (mutant μ4; mutation of Ser-257 to Ala): no detectable effect
- Y2H binding to μ4 H256A, E265A or R283A (mutant μ4; single mutation of His-256, Glu-265, Arg-283 to Ala): little or no effect on the interaction
- Y2H binding to μ4 F255A or R283D (mutant μ4; single mutation of Phe-255 to Ala, or Arg-283 to Asp): drastically reduced
- Y2H binding to μ4 H256A/E265A/R283A (mutant μ4; triple mutation): greatly decreased the interaction

Molecule: YKFFE
- Y2H interaction with μ1, μ2, μ3 (μ1, μ2 and μ3 subunits): does not bind to these μ subunits

B1: synthetic ENPTYKFFEQ peptide derived from the APP tail (peptide)
peptide: ENPTYKFFEQ
- stoichiometry N [6]: 1
